The results in this text go back to ChEMBL document CHEMBL1944546, “Structure-activity relationships of novel alkylides: 3-O-arylalkyl clarithromycin derivatives with improved antibacterial activities” (2012).

In brackets after ≈: the same amount, converted by molar mass. Bounds are passed on as bounds.

Assay [1] concerns Staphylococcus haemolyticus. Nature of the assay: Antibacterial activity against methicillin-resistant, coagulase-negative, constitutive MLS-resistant Staphylococcus haemolyticus PU 19 by broth microdilution method. Type of assay: functional. The method in brief: (§1)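 MIC by broth microdilution following CLSI (2010) recommendations, using clinical isolates identified by 16S rDNA sequencing and labelled by genotype and phenotype. S. aureus ATCC 29213 and S. pneumoniae ATCC 49619 were run as control strains, and azithromycin, clarithromycin and 3-OH-clarithromycin were tested as reference agents.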
On the technique in general: In broth dilution the organism is exposed to a series of concentrations in liquid medium.

The test system of assay [2] is Streptococcus pyogenes. As to the kind of experiment: Antibacterial activity against constitutive MLS-resistant Streptococcus pyogenes A 2 by broth microdilution method. The assay is classed as functional. A digest of the protocol: as §1
Another assay deals with Staphylococcus hominis. As to the kind of experiment: Antibacterial activity against methicillin-resistant, coagulase-negative, inducible MLS-resistant Staphylococcus hominis E3 by broth microdilution method. Type of assay: functional. A digest of the protocol:
as §1

Assay [3] has as its system Staphylococcus aureus. As to the kind of experiment: Antibacterial activity against methicillin-, constitutive MLS-resistant […] by broth microdilution method. Type of assay: functional. A digest of the protocol: as §1
For assay [4], the system named is Staphylococcus aureus. As to the kind of experiment: Antibacterial activity against erythromycin-susceptible Staphylococcus aureus ATCC 29213 by broth microdilution method. The assay is classed as functional. The method in brief:
(§2)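 MIC read by broth microdilution following CLSI (2010) guidance. The clinical isolates were identified by 16S rDNA sequencing and labelled by genotype and phenotype. S. aureus ATCC 29213 and S. pneumoniae ATCC 49619 were the control strains. Azithromycin, clarithromycin and 3-OH-clarithromycin were run as reference compounds.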

The test system of assay [5] is Staphylococcus aureus. As to the kind of experiment: Antibacterial activity against methicillin-, inducible MLS-resistant Staphylococcus aureus PU 32 by broth microdilution method.
Assay [6] has as its system Staphylococcus epidermidis. As to the kind of experiment: Antibacterial activity against methicillin-susceptible, inducible MLS-resistant Staphylococcus epidermidis E1 by broth microdilution method. Type of assay: functional. The method in brief: as §1
For assay [7], the system named is Staphylococcus epidermidis. As to the kind of experiment: Antibacterial activity against methicillin-resistant, constitutive MLS-resistant Staphylococcus epidermidis E2 by broth microdilution method. Type of assay: functional. A digest of the protocol: as §1
For assay [8], the system named is Streptococcus pyogenes. As to the kind of experiment: Antibacterial activity against erythromycin-susceptible Streptococcus pyogenes A 3 by broth microdilution method. The assay is classed as functional. The method in brief:
as §2

Assay [9] has as its system Streptococcus dysgalactiae. As to the kind of experiment: Antibacterial activity against efflux, erythromycin-resistant Streptococcus dysgalactiae A 1 by broth microdilution method. Type of assay: functional. A digest of the protocol:
as §1

In assay [10] the test system is Streptococcus pneumoniae. Nature of the assay: Antibacterial activity against penicillin-, constitutive MLS-resistant Streptococcus pneumoniae PU 11 by broth microdilution method. Type of assay: functional. The method in brief:
as §1

Assay [11] relates to Staphylococcus aureus. As to the kind of experiment: Antibacterial activity against methicillin-susceptible, inducible MLS-resistant Staphylococcus aureus PU 64 by broth microdilution method. Type of assay: functional. The method in brief: as §1
The subject of assay [12] is Streptococcus pneumoniae. As to the kind of experiment: Antibacterial activity against erythromycin-susceptible Streptococcus pneumoniae ATCC 49619 by broth microdilution method. The assay is classed as functional. The method in brief:
as §2

For assay [13], the system named is Streptococcus pneumoniae. As to the kind of experiment: Antibacterial activity against penicillin-susceptible, constitutive MLS-resistant Streptococcus pneumoniae PU 27 by broth microdilution method. Type of assay: functional. The method in brief:
as §1

The subject of assay [14] is Streptococcus pneumoniae. As to the kind of experiment: Antibacterial activity against efflux,penicillin-susceptible Streptococcus pneumoniae PU 09 by broth microdilution method. The assay is classed as functional. A digest of the protocol:
as §2

What is called MIC is the lowest concentration found to suppress growth. Higher therefore signals a need for much substance. For `CC[C@H]1OC(=O)[C@H](C)[C@@H](OC/C=C/c2cncnc2)[C@H](C)[C@@H](O[C@@H]2O[C@H](C)C[C@H](N(C)C)[C@H]2O)[C@](C)(OC)C[C@@H](C)/C(=N\OCc2c(C)cc(C)cc2C)[C@H](C)[C@H]2OC(=O)O[C@@]21C`, the MIC in assay [1] was over 256 µg/mL; against Streptococcus pyogenes [2], 32 µg/mL (≈ 36.3 µM); with Staphylococcus hominis, over 256 µg/mL; in the assay with Staphylococcus aureus [3], over 256 µg/mL; in the assay on Staphylococcus aureus [4], over 256 µg/mL; against Staphylococcus aureus [5], over 256 µg/mL. For the same compound, the MIC in assay [6] was over 256 µg/mL; in [7] it was over 256 µg/mL; in the assay on Streptococcus pyogenes [8], 32 µg/mL (≈ 36.3 µM); in assay [9], 32 µg/mL (≈ 36.3 µM); against Streptococcus pneumoniae [10], 64 µg/mL (≈ 72.6 µM); against Staphylococcus aureus [11], over 256 µg/mL. Besides, the minimal inhibitory concentration (MIC) with Streptococcus pneumoniae [12] stood at 16 µg/mL (≈ 18.2 µM); in the assay on Streptococcus pneumoniae [13], 64 µg/mL (≈ 72.6 µM); with Streptococcus pneumoniae [14] it was 32 µg/mL (≈ 36.3 µM).
As to `CC[C@H]1OC(=O)[C@H](C)[C@@H](OCCCc2cccnc2)[C@H](C)[C@@H](O[C@@H]2O[C@H](C)C[C@H](N(C)C)[C@H]2O)[C@](C)(OC)C[C@@H](C)/C(=N\OCc2ccccc2Cl)[C@H](C)[C@H]2OC(=O)O[C@@]21C`, the MIC in assay [1] was over 256 µg/mL; against Streptococcus pyogenes [2], 32 µg/mL (≈ 36.6 µM); in the assay with Staphylococcus hominis, over 256 µg/mL; in the assay with Staphylococcus aureus [3], over 256 µg/mL; with Staphylococcus aureus [4] it was over 256 µg/mL; in the assay on Staphylococcus aureus [5], over 256 µg/mL. Besides, the MIC in [6] is over 256 µg/mL; in assay [7], over 256 µg/mL; with Streptococcus pyogenes [8], 8 µg/mL (≈ 9.15 µM); in [9], 16 µg/mL (≈ 18.3 µM); against Streptococcus pneumoniae [10], 64 µg/mL (≈ 73.2 µM); in the assay on Staphylococcus aureus [11] it was over 256 µg/mL. The MIC came out at 8 µg/mL (≈ 9.15 µM) against Streptococcus pneumoniae [12], 32 µg/mL (≈ 36.6 µM) against Streptococcus pneumoniae [13] and 16 µg/mL (≈ 18.3 µM) with Streptococcus pneumoniae [14].
With `CC[C@H]1OC(=O)[C@H](C)[C@@H](OCCCc2cncnc2)[C@H](C)[C@@H](O[C@@H]2O[C@H](C)C[C@H](N(C)C)[C@H]2O)[C@](C)(OC)C[C@@H](C)/C(=N\OCc2ccccc2Cl)[C@H](C)[C@H]2OC(=O)O[C@@]21C`, the MIC is over 256 µg/mL in assay [1]; 32 µg/mL (≈ 36.6 µM) in the assay on Streptococcus pyogenes [2]; over 256 µg/mL in the assay with Staphylococcus hominis; over 256 µg/mL with Staphylococcus aureus [3]; 16 µg/mL (≈ 18.3 µM) against Staphylococcus aureus [4]; 16 µg/mL (≈ 18.3 µM) in the assay with Staphylococcus aureus [5]. Moreover, the MIC is over 256 µg/mL in assay [6]; over 256 µg/mL in assay [7]; 1 µg/mL (≈ 1.14 µM) against Streptococcus pyogenes [8]; 4 µg/mL (≈ 4.57 µM) in [9]; over 256 µg/mL with Streptococcus pneumoniae [10]; over 256 µg/mL in the assay with Staphylococcus aureus [11]. The figures for the MIC with Streptococcus pneumoniae [12], in the assay with Streptococcus pneumoniae [13] and with Streptococcus pneumoniae [14] were 1 µg/mL (≈ 1.14 µM), 32 µg/mL (≈ 36.6 µM) and 2 µg/mL (≈ 2.28 µM), respectively.
`CC[C@H]1OC(=O)[C@H](C)[C@@H](O[C@H]2C[C@@](C)(OC)[C@@H](O)[C@H](C)O2)[C@H](C)[C@@H](O[C@@H]2O[C@H](C)C[C@H](N(C)C)[C@H]2O)[C@](C)(O)C[C@@H](C)CN(C)[C@H](C)[C@@H](O)[C@]1(C)O` [AZITHROMYCIN]: the MIC is over 256 µg/mL in assay [1]; over 256 µg/mL in the assay with Streptococcus pyogenes [2]; over 256 µg/mL in the assay with Staphylococcus hominis; over 256 µg/mL against Staphylococcus aureus [3]; 1 µg/mL (≈ 1.34 µM) in the assay on Staphylococcus aureus [4]; 8 µg/mL (≈ 10.7 µM) in the assay with Staphylococcus aureus [5]. The MIC in [6] is over 256 µg/mL; in assay [7], over 256 µg/mL; against Streptococcus pyogenes [8], 0.125 µg/mL (≈ 0.167 µM); in assay [9] it was 32 µg/mL (≈ 42.7 µM); with Streptococcus pneumoniae [10], over 256 µg/mL; in the assay with Staphylococcus aureus [11], 8 µg/mL (≈ 10.7 µM). Also, the MIC with Streptococcus pneumoniae [12] was determined as 0.25 µg/mL (≈ 0.334 µM); with Streptococcus pneumoniae [13], 64 µg/mL (≈ 85.4 µM); with Streptococcus pneumoniae [14], 8 µg/mL (≈ 10.7 µM).
In the case of `CC[C@H]1OC(=O)[C@H](C)[C@@H](OC/C=C/c2cncnc2)[C@H](C)[C@@H](O[C@@H]2O[C@H](C)C[C@H](N(C)C)[C@H]2O)[C@](C)(OC)C[C@@H](C)/C(=N\O)[C@H](C)[C@H]2OC(=O)O[C@@]21C`, the MIC is over 256 µg/mL in [1]; over 256 µg/mL against Streptococcus pyogenes [2]; over 256 µg/mL in the assay with Staphylococcus hominis; over 256 µg/mL in the assay with Staphylococcus aureus [3]; 8 µg/mL (≈ 10.7 µM) in the assay on Staphylococcus aureus [4]; 8 µg/mL (≈ 10.7 µM) with Staphylococcus aureus [5]. For the same compound, the MIC in assay [6] is over 256 µg/mL; in assay [7], over 256 µg/mL; with Streptococcus pyogenes [8], 0.125 µg/mL (≈ 0.167 µM); in assay [9], 1 µg/mL (≈ 1.34 µM); in the assay with Streptococcus pneumoniae [10] it was over 256 µg/mL; with Staphylococcus aureus [11] it was 4 µg/mL (≈ 5.34 µM). Besides, the MIC against Streptococcus pneumoniae [12] was found to be 0.5 µg/mL (≈ 0.668 µM); against Streptococcus pneumoniae [13], 32 µg/mL (≈ 42.7 µM); against Streptococcus pneumoniae [14] it was 4 µg/mL (≈ 5.34 µM).
Take `CC[C@H]1OC(=O)[C@H](C)[C@@H](OCC#Cc2cncnc2)[C@H](C)[C@@H](O[C@@H]2O[C@H](C)C[C@H](N(C)C)[C@H]2O)[C@](C)(OC)C[C@@H](C)/C(=N\O)[C@H](C)[C@@H](O)[C@]1(C)O`: the MIC (in [1]; against Streptococcus pyogenes [2]; in the assay on Staphylococcus hominis; against Staphylococcus aureus [3]; in the assay on Staphylococcus aureus [4]; in the assay on Staphylococcus aureus [5]) was over 256 µg/mL each time. The MIC (in assay [6]; in assay [7]; in the assay with Streptococcus pyogenes [8]; in assay [9]; in the assay on Streptococcus pneumoniae [10]; against Staphylococcus aureus [11]) was over 256 µg/mL each time. Further, the MIC in the assay with Streptococcus pneumoniae [12], in the assay on Streptococcus pneumoniae [13] and with Streptococcus pneumoniae [14] was over 256 µg/mL each time.
As to `CC[C@H]1OC(=O)[C@H](C)[C@@H](O[C@H]2C[C@@](C)(OC)[C@@H](O)[C@H](C)O2)[C@H](C)[C@@H](O[C@@H]2O[C@H](C)C[C@H](N(C)C)[C@H]2O)[C@](C)(OC)C[C@@H](C)C(=O)[C@H](C)[C@@H](O)[C@]1(C)O` [CLARITHROMYCIN], the MIC in [1] was over 256 µg/mL; against Streptococcus pyogenes [2], over 256 µg/mL; against Staphylococcus hominis, over 256 µg/mL; against Staphylococcus aureus [3], over 256 µg/mL; with Staphylococcus aureus [4] it was 0.25 µg/mL (≈ 0.334 µM); against Staphylococcus aureus [5], 1 µg/mL (≈ 1.34 µM). For the same compound, the MIC in [6] was over 256 µg/mL; in assay [7], over 256 µg/mL; in the assay with Streptococcus pyogenes [8], 0.032 µg/mL (≈ 0.0428 µM); in [9] it was 8 µg/mL (≈ 10.7 µM); against Streptococcus pneumoniae [10], over 256 µg/mL; in the assay on Staphylococcus aureus [11], 2 µg/mL (≈ 2.67 µM). Moreover, the MIC in the assay on Streptococcus pneumoniae [12] worked out at 0.032 µg/mL (≈ 0.0428 µM); against Streptococcus pneumoniae [13], 1 µg/mL (≈ 1.34 µM); against Streptococcus pneumoniae [14] it was 4 µg/mL (≈ 5.35 µM).
For the compound `CC[C@H]1OC(=O)[C@H](C)[C@@H](OC/C=C/c2cncnc2)[C@H](C)[C@@H](O[C@@H]2O[C@H](C)C[C@H](N(C)C)[C@H]2O)[C@](C)(OC)C[C@@H](C)/C(=N\O)[C@H](C)[C@@H](O)[C@]1(C)O`, the MIC (in assay [1]; in the assay on Streptococcus pyogenes [2]; with Staphylococcus hominis; with Staphylococcus aureus [3]; against Staphylococcus aureus [4]; against Staphylococcus aureus [5]) was over 256 µg/mL throughout. Also, the MIC in [6] was over 256 µg/mL; in assay [7], over 256 µg/mL; in the assay with Streptococcus pyogenes [8] it was 8 µg/mL (≈ 11.1 µM); in assay [9] it was 16 µg/mL (≈ 22.1 µM); in the assay with Streptococcus pneumoniae [10], over 256 µg/mL; in the assay with Staphylococcus aureus [11] it was over 256 µg/mL. Besides, the results for the MIC with Streptococcus pneumoniae [12], in the assay with Streptococcus pneumoniae [13] and in the assay with Streptococcus pneumoniae [14] were 16 µg/mL (≈ 22.1 µM), 128 µg/mL (≈ 177 µM) and 32 µg/mL (≈ 44.3 µM), respectively.
